KCNQ1 block = blocks the human KCNQ1 potassium channel; CHO-K1 KCNQ1, FluxOR thallium flux fluorescence; hits give high values; P51787; B-score at 10 µM; 310,000 tested, 1.3% active;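 active means compounds whose thallium flux B-score, printed positive for inhibition, exceeds three library SD while starting fluorescence stays within three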;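 further: channel opened by potassium depolarization with thallium stimulus after 20 min compound exposure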
KCNK3 block = human KCNK3 channel inhibition, primary screen; B-score at 10 µM; CHO-KCNK3 thallium flux, FluxOR fluorescence; hits give low values; O14649; 340,000 tested, 0.84% active;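 active means B-score under library mean minus 4 SD, starting fluorescence ratio at most library mean plus 5 SD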;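 further: more negative B-score means stronger inhibition of thallium flux through KCNK3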
KCNK9 inh = blocks the human KCNK9 two-pore domain potassium channel; Q9NPC2; B-score at 10 µM; 310,000 tested, 1.2% active; AID 488922; HEK293 KCNK9, FluxOR thallium flux fluorescence; hits give low values;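 active means ratio B-score over 3 SD below the library mean, with starting fluorescence within 5 SD of its mean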;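 further: negative B-score means less thallium flux so channel inhibition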
Target sequence (Q9NPC2 whole entry, looked up, the tested form may be a part): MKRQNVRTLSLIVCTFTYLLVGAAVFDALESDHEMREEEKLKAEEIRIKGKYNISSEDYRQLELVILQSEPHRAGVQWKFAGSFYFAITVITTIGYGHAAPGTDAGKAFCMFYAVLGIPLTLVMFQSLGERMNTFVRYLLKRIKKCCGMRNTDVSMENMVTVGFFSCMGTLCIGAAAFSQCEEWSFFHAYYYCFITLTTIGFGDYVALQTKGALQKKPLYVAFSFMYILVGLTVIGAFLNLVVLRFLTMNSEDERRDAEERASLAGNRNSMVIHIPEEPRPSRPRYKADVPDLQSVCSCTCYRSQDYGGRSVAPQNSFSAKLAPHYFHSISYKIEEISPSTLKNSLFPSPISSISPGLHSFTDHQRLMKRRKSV
Kir21 block = Kir2.1 (mouse) channel inhibition; P35561; HEK293-Kir2.1, FluxOR thallium flux fluorescence; hits give low values; B-score at 10 µM; 310,000 tested, 0.85% active;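 active means fluorescence ratio B-score at or below minus 3 SD of library scores, with starting-brightness B-score within 2 SD, cut at about -4.2 in these data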;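 further: channel flux triggered by added potassium and thallium sulfate stimulus; B-score of peak minus minimum fluorescence over baseline after thallium stimulus; more negative B-score means stronger Kir2.1 block with less thallium influx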
hERG protect = shields human hERG channel from block by proarrhythmic agents; Q12809; 310,000 tested, 0.51% active; CHO-hERG, FluxOR thallium flux, dofetilide IC70 present; activation (rescue from dofetilide block), less the hit threshold, % at 10 µM;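 active means activation above the mean of controls blocked by dofetilide plus 5 SD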;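 further: thallium influx through hERG after potassium depolarization seen as dye fluorescence rise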
KCNQ1 pot = potentiates or activates the human KCNQ1 potassium channel; P51787; CHO-K1 KCNQ1, thallium flux FluxOR fluorescence; hits give high values; B-score at 10 µM; 310,000 tested, 0.35% active; AID 2648;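 active means fluorescence ratio B-score, a plate-corrected score, at least three library SD, with initial intensity B-score within 5 SD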
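System: CHO-K1 cells stably expressing KCNQ1 / Medium: assay buffer for compound exposure, DMSO matched across wells / Reagent: thallium- and potassium-containing depolarizing buffer / Compound: one concentration, matched DMSO / Incubation: 20 min compound pretreatment at room temperature / Measured by: kinetic FluxOR fluorescence, 10 s baseline plus 110 s post-stimulus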
KCNK9 block conf = human KCNK9 inhibitor confirmation. inhibition, % at 10 µM. 4,900 tested, 43% active. HEK293 KCNK9 cells, FluxOR thallium flux fluorescence. shares compounds with KCNK9 inh;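 active means thallium signal inhibited by more than 5 SD of the compound-free buffer control wells, on both duplicate plates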;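 further: 0% = assay buffer control wells without compound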
Kir21 sel = mouse Kir2.1 off-target activity of KCNK9 modulators; shares compounds with KCNK9 inh; Kir2.1 cells, FluxOR thallium flux fluorescence; inhibition, % at 10 µM; 4,900 tested, 4% active;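 active means thallium signal drop more than 5 SD beyond the mean of the no-compound control wells, seen in both duplicate plates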;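 further: signal is fluorescence rise after thallium addition divided by baseline fluorescence; plate controls were assay buffer only for no effect and full block by chlorpromazine control for full effect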
KCNK9 uninduced = second counter-screen for KCNK9 modulators: effect in non-induced cells | shares compounds with KCNK9 inh | non-induced KCNK9-HEK293, FluxOR thallium flux | inhibition, % at 10 µM | 4,900 tested, 40% active | AID 492997;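 active means thallium signal drop beyond 5 SD of the untreated control mean, on both duplicate plates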;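 further: plate controls were buffer only IC0 wells for no effect and SID17386958 at its maximal inhibitory level for full effect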
* = called active by the depositor; i = inactive; / = no result given. Compounds with a hit are over-represented: about 3.7% of the library has one in this group of screens.

SMILES | KCNQ1 block | KCNK3 block | KCNK9 inh | Kir21 block | hERG protect | KCNQ1 pot | KCNK9 block conf | Kir21 sel | KCNK9 uninduced
CC(C)(C)NCCOCCOc1ccc(Cl)cc1C(C)(C)C | i | i | i | -1 | -5 | i | / | / | /
O=C(NCCC(c1ccccc1)c1ccco1)c1cccs1 (centres undefined) | i | i | i | -0.32 | -12 | i | / | / | /
COc1cc(/C=C/C(O)=C/C(=O)/C=C/c2ccc(O)cc2)ccc1O | / | i | / | / | / | / | / | / | /
Cc1cc(C)c(NC(=O)c2cccc3c2C(=O)N(C2CCCCC2)C3)c(C)c1 | i | i | -12* | 0.01 | -12 | i | i | i | 52%*
Cn1nc(-c2ccc(Cl)cc2)c2cc(C(=O)N3CCCC3)sc21 | i | i | i | -1.3 | -4 | i | / | / | /
O=C(c1ccc(NS(=O)(=O)c2ccc3[nH]c(=O)[nH]c3c2)cc1)N1CCN(c2ccccc2O)CC1 | i | i | i | -0.48 | -10 | i | / | / | /
NCC(c1ccccc1Cl)c1c[nH]c2ccccc12 (centres undefined) | i | i | i | -0.73 | -5 | i | / | / | /
CCCCOc1ccc(-c2nc(/C=N/c3nccs3)c(O)o2)cc1 | i | i | i | 0.66 | 1 | i | / | / | /
c1ccc2[nH]c(NCc3ccc4c(c3)OCO4)nc2c1 | i | i | i | 0.47 | -5 | i | / | / | /
O=C(CCNc1ccc(Cc2ccncc2)cc1)c1cccc([N+](=O)[O-])c1 | i | i | i | -2.3 | -12 | i | / | / | /
O=C(NCCc1nccs1)C1CCC(=O)N(CCc2ccc(Cl)cc2)C1 (centres undefined) | i | i | i | -2.2 | -9 | i | / | / | /
COCc1ccc(C(=O)N2CCCC(Nc3ccc(C(C)C)cc3)C2)s1 (centres undefined) | i | i | i | -0.93 | -6 | i | i | i | i
COc1cc(/C=C2\COC/C(=C\c3ccc(O)c(OC)c3)C2=O)ccc1O | i | i | i | -1.2 | -20 | i | / | / | /
Cc1ccc(C(C)NC(=O)COC(=O)C2=COCCO2)cc1C (centres undefined) | / | i | / | / | / | / | / | / | /
Cc1cccc(C(=O)Nc2cc(Cl)ccc2-n2cncn2)c1[N+](=O)[O-] | i | i | i | 1.1 | -12 | i | / | / | /
CCN1CCN(C(=O)CN2C(=O)c3ccccc3S2(=O)=O)CC1 | i | i | i | -0.11 | -11 | i | / | / | /
CCOc1ccc(NC(=O)c2cc3ccccc3cc2OC)cc1 | i | i | i | 1.9 | -8 | i | / | / | /
CN(C)CCCNc1nc(N)c([N+](=O)[O-])c(NC2CCCCC2)n1 | i | i | i | 1 | -2 | i | / | / | /
COc1ccc(NC2CCCN(C(=O)c3c(C)noc3C)C2)cc1 (centres undefined) | i | i | i | 1.2 | -3 | i | / | / | /
COc1cc(C#N)ccc1OC(=O)C1CCN(C(=O)c2ccc(F)cc2)CC1 | i | i | i | 0.24 | -10 | i | / | / | /
O=c1cc(CN2CCN(Cc3ccccc3)CC2)c2cc3c(cc2o1)CCC3 | i | i | i | -0.02 | -9 | i | i | i | i
CCC(=O)N(CCC(c1ccc(C)cc1)c1ccco1)Cc1ccco1 (centres undefined) | i | i | -16* | -2.7 | -12 | i | 68%* | i | 46%*

Compound activity from PubChem BioAssay.
